In article PMC10238757 (Pharmacology Research & Perspectives, 2023):
Where two headings read alike, the source gives them in different places. Marks after values point to notes of the source that are not given here.

Experiments:
rats = assay: Dose ranging and good laboratory practice toxicology studies in rats; assay type: in vivo
healthy participants [1] = assay: Safety and tolerability, multiple ascending dose; assay type: in vivo, human; settings: for Abdominal pain, n occurrences (% of cohort) / All-cause AEs Grade 2, n occurrences (% of cohort) / All-cause AEs Grade 3/4, n occurrences (% of cohort) / All-cause AEs, n occurrences (% of cohort) / Constipation, n occurrences (% of cohort) / Diarrhea, n occurrences (% of cohort) / Drug-related AEs Grade 2, n occurrences (% of cohort) / Drug-related AEs Grade 3/4, n occurrences (% of cohort) / Drug-related AEs, n occurrences (% of cohort) / Headache, n occurrences (% of cohort) / MDSD, n occurrences (% of cohort): N=7
How it was run: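 AEs in healthy participants given oral test compound or placebo, recorded with grade and relation to treatment. Laboratory analyses, clinical parameters and suicidality were also monitored. Observation ran 360 h after dosing. Summaries were descriptive, with no formal statistics; parts 1–2 blinded and placebo-controlled, part 3 open-label.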

healthy participants [2] = settings: for Abdominal pain, n occurrences (% of cohort) / All-cause AEs Grade 2, n occurrences (% of cohort) / All-cause AEs Grade 3/4, n occurrences (% of cohort) / All-cause AEs, n occurrences (% of cohort) / Constipation, n occurrences (% of cohort) / Diarrhea, n occurrences (% of cohort) / Drug-related AEs Grade 2, n occurrences (% of cohort) / Drug-related AEs Grade 3/4, n occurrences (% of cohort) / Drug-related AEs, n occurrences (% of cohort) / Headache, n occurrences (% of cohort) / MDSD, n occurrences (% of cohort): N=6

C=C(C)[C@@H]1CC[C@]2(NCCN3CCS(=O)(=O)CC3)CC[C@]3(C)[C@H](CC[C@@H]4[C@@]5(C)CC=C(C6=CC[C@@](COc7ncccc7C#N)(C(=O)O)CC6)C(C)(C)[C@@H]5CC[C@]43C)[C@@H]12 [GSK'937]
No significant changes: changes in laboratory analyses, clinical parameters, or suicidality (healthy participants [1]; MAD)
no deaths or SAEs: deaths or SAEs (healthy participants [1]; MAD)
No deaths or SAEs occurred: deaths or SAEs (healthy participants [2]; SAD)
8 (71): All-cause AEs, n occurrences (% of cohort) (healthy participants [1]; MAD 100 mg QD)
3 (29): All-cause AEs, n occurrences (% of cohort) (healthy participants [1]; MAD 50 mg QD)
5 (50): All-cause AEs, n occurrences (% of cohort) (healthy participants [2]; SAD 30 mg)
2 (33): Constipation, n occurrences (% of cohort) (healthy participants [2]; SAD 30 mg)
4 (50) ^f: All-cause AEs, n occurrences (% of cohort) (healthy participants [2]; SAD 80 mg)
0: Abdominal pain, n occurrences (% of cohort) (healthy participants [1]; MAD 25 mg QD) | All-cause AEs Grade 2, n occurrences (% of cohort) (healthy participants [1]; MAD 25 mg QD) | All-cause AEs Grade 3/4, n occurrences (% of cohort) (healthy participants [1]; MAD 25 mg QD) | All-cause AEs, n occurrences (% of cohort) (healthy participants [1]; MAD 25 mg QD) | Constipation, n occurrences (% of cohort) (healthy participants [1]; MAD 25 mg QD) | Diarrhea, n occurrences (% of cohort) (healthy participants [1]; MAD 25 mg QD) | Drug-related AEs Grade 2, n occurrences (% of cohort) (healthy participants [1]; MAD 25 mg QD) | Drug-related AEs Grade 3/4, n occurrences (% of cohort) (healthy participants [1]; MAD 25 mg QD) | Drug-related AEs, n occurrences (% of cohort) (healthy participants [1]; MAD 25 mg QD) | Headache, n occurrences (% of cohort) (healthy participants [1]; MAD 25 mg QD) | MDSD, n occurrences (% of cohort) (healthy participants [1]; MAD 25 mg QD) | Abdominal pain, n occurrences (% of cohort) (healthy participants [1]; MAD 50 mg QD) | All-cause AEs Grade 3/4, n occurrences (% of cohort) (healthy participants [1]; MAD 50 mg QD) | Constipation, n occurrences (% of cohort) (healthy participants [1]; MAD 50 mg QD) | Diarrhea, n occurrences (% of cohort) (healthy participants [1]; MAD 50 mg QD) | Drug-related AEs Grade 2, n occurrences (% of cohort) (healthy participants [1]; MAD 50 mg QD) | Drug-related AEs Grade 3/4, n occurrences (% of cohort) (healthy participants [1]; MAD 50 mg QD) | Drug-related AEs, n occurrences (% of cohort) (healthy participants [1]; MAD 50 mg QD) | Abdominal pain, n occurrences (% of cohort) (healthy participants [1]; MAD 100 mg QD) | All-cause AEs Grade 2, n occurrences (% of cohort) (healthy participants [1]; MAD 100 mg QD) | All-cause AEs Grade 3/4, n occurrences (% of cohort) (healthy participants [1]; MAD 100 mg QD) | Constipation, n occurrences (% of cohort) (healthy participants [1]; MAD 100 mg QD) | Diarrhea, n occurrences (% of cohort) (healthy participants [1]; MAD 100 mg QD) | Drug-related AEs Grade 2, n occurrences (% of cohort) (healthy participants [1]; MAD 100 mg QD) | Drug-related AEs Grade 3/4, n occurrences (% of cohort) (healthy participants [1]; MAD 100 mg QD) | Headache, n occurrences (% of cohort) (healthy participants [1]; MAD 100 mg QD) | All-cause AEs Grade 2, n occurrences (% of cohort) (healthy participants [1]; MAD 500 mg QW) | All-cause AEs Grade 3/4, n occurrences (% of cohort) (healthy participants [1]; MAD 500 mg QW) | Constipation, n occurrences (% of cohort) (healthy participants [1]; MAD 500 mg QW) | Drug-related AEs Grade 2, n occurrences (% of cohort) (healthy participants [1]; MAD 500 mg QW) | Drug-related AEs Grade 3/4, n occurrences (% of cohort) (healthy participants [1]; MAD 500 mg QW) | Headache, n occurrences (% of cohort) (healthy participants [1]; MAD 500 mg QW) | All-cause AEs Grade 2, n occurrences (% of cohort) (healthy participants [2]; SAD 10 mg) | All-cause AEs Grade 3/4, n occurrences (% of cohort) (healthy participants [2]; SAD 10 mg) | Constipation, n occurrences (% of cohort) (healthy participants [2]; SAD 10 mg) | Diarrhea, n occurrences (% of cohort) (healthy participants [2]; SAD 10 mg) | Drug-related AEs Grade 2, n occurrences (% of cohort) (healthy participants [2]; SAD 10 mg) | Drug-related AEs Grade 3/4, n occurrences (% of cohort) (healthy participants [2]; SAD 10 mg) | MDSD, n occurrences (% of cohort) (healthy participants [2]; SAD 10 mg) | Abdominal pain, n occurrences (% of cohort) (healthy participants [2]; SAD 30 mg) | All-cause AEs Grade 3/4, n occurrences (% of cohort) (healthy participants [2]; SAD 30 mg) | Diarrhea, n occurrences (% of cohort) (healthy participants [2]; SAD 30 mg) | Drug-related AEs Grade 3/4, n occurrences (% of cohort) (healthy participants [2]; SAD 30 mg) | Headache, n occurrences (% of cohort) (healthy participants [2]; SAD 30 mg) | Abdominal pain, n occurrences (% of cohort) (healthy participants [2]; SAD 80 mg) | All-cause AEs Grade 2, n occurrences (% of cohort) (healthy participants [2]; SAD 80 mg) | All-cause AEs Grade 3/4, n occurrences (% of cohort) (healthy participants [2]; SAD 80 mg)
7 (57): All-cause AEs, n occurrences (% of cohort) (healthy participants [1]; MAD 500 mg QW)
3 (43): Drug-related AEs, n occurrences (% of cohort) (healthy participants [1]; MAD 500 mg QW)
1 (17): Abdominal pain, n occurrences (% of cohort) (healthy participants [2]; SAD 10 mg) | Headache, n occurrences (% of cohort) (healthy participants [2]; SAD 10 mg) | All-cause AEs Grade 2, n occurrences (% of cohort) (healthy participants [2]; SAD 30 mg) | Drug-related AEs Grade 2, n occurrences (% of cohort) (healthy participants [2]; SAD 30 mg) | Drug-related AEs, n occurrences (% of cohort) (healthy participants [2]; SAD 30 mg) | MDSD, n occurrences (% of cohort) (healthy participants [2]; SAD 30 mg)
10 mg/kg/day: no observed adverse effect level (rats)
1 (14): All-cause AEs Grade 2, n occurrences (% of cohort) (healthy participants [1]; MAD 50 mg QD) | Headache, n occurrences (% of cohort) (healthy participants [1]; MAD 50 mg QD) | MDSD, n occurrences (% of cohort) (healthy participants [1]; MAD 50 mg QD) | Drug-related AEs, n occurrences (% of cohort) (healthy participants [1]; MAD 100 mg QD) | MDSD, n occurrences (% of cohort) (healthy participants [1]; MAD 100 mg QD) | Abdominal pain, n occurrences (% of cohort) (healthy participants [1]; MAD 500 mg QW) | MDSD, n occurrences (% of cohort) (healthy participants [1]; MAD 500 mg QW)
3 (17): All-cause AEs, n occurrences (% of cohort) (healthy participants [2]; SAD 10 mg) | Drug-related AEs, n occurrences (% of cohort) (healthy participants [2]; SAD 10 mg)
